In series [1] the test system is Calf thymus DNA. Nature of the series: Binding affinity to calf thymus DNA at 10:1 DNA to drug molar ratio by circular dichroism spectroscopic analysis. Format: nucleic-acid assay. As to conditions: Bos taurus.
Series [2] concerns Calf thymus DNA. Nature of the series: Binding affinity to calf thymus DNA assessed as change in melting temperature at 5.2 X 10^-6 M by thermal denaturation assay. The conditions noted are these: Bos taurus. Format: nucleic-acid assay. An outline of the steps:
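Calf thymus DNA filtered, concentration set by A259 (ε 6800). Drug in Me2SO diluted into 0.01 M phosphate pH 7.0. Final: drug 5.2×10⁻⁶ M, DNA 5.2×10⁻⁵ M (P), EDTA 1×10⁻⁵ M, 5% Me2SO. Equilibrated at 50 °C, then heated at 18 °C/h while absorbance was recorded. Tm corrected for volume expansion, temperature lag and baseline. ΔTm = Tm(complex) − Tm(DNA).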

Series [3] has as its system L1210. Nature of the series: Inhibition of DNA synthesis in mouse L1210 cells assessed as [3H]-thymidine incorporation preincubated for 3 hrs before [3H]-thymidine addition measured after 1 hr by scintillation spectrometric analysis. Format: functional. As to conditions: read-out: ED50 (the source's name). In outline:
(§1)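 L1210 cell assay run by a previously described method. Compounds were dissolved in Me2SO and diluted in growth medium to a final 1% Me2SO. The value reported is ED50.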

The test system of series [4] is L1210. Nature of the series: Inhibition of RNA synthesis in mouse L1210 cells assessed as [3H]-uridine incorporation preincubated for 3 hrs before [3H]-uridine addition measured after 1 hr by scintillation spectrometric analysis. Format: functional. As to conditions: read-out: ED50 (the source's name). An outline of the steps:
as §1

The subject of the next series is Escherichia coli. Nature of the series: Induction of Escherichia coli omega enzyme-mediated relaxation of Escherichia coli (RR1) pBR313 closed circular DNA at 40 X 10^-12 mol preincubated for 10 mins followed by enzyme-addition measured after 30 mins by agarose gel electrophoretic analysis. In outline:
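Plasmid pBR313 was isolated from E. coli RR1 cleared lysate by agarose A50 gel filtration. 1.10 μg DNA in 80 mM potassium phosphate pH 7.6, 3 mM MgCl2, 1 mM EDTA was preincubated with drug (40×10⁻¹² mol) for 10 min at 37 °C. About 300 units of ω enzyme were added for 30 min. The reaction was stopped with EDTA and phenol/chloroform extracted. Read-out was 0.7% agarose slab gel electrophoresis with ethidium staining, compared with ethidium bromide.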

For series [5], the system named is P388. Nature of the series: Antitumor activity against mouse P388 cells allografted in mouse assessed as increase in life span at 0.108 mg/kg administered qd on day 1, 5 and 9 relative to control. Type of series: functional. As to conditions: P388, 24 h. In outline:
(§2)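 In vivo testing in tumour-bearing mice was run by the NCI Division of Cancer Treatment. Drug was given on a QD 1, 5, 9 schedule, and 15 mg/kg was the highest dose tested. Toxicity was judged by weight loss of treated animals. Activity is expressed as % increase in life-span (ILS) over untreated tumour-bearing controls.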

The subject of series [6] is Calf thymus DNA. Nature of the series: Binding affinity to calf thymus DNA by NMR spectroscopic analysis. Type of series: nucleic-acid assay. As to conditions: Bos taurus.
Series [7] concerns P388. Nature of the series: Antitumor activity against mouse P388 cells allografted in mouse assessed as increase in life span at 15 mg/kg administered qd on day 1, 5 and 9 relative to control. As to conditions: P388, 24 h. Type of series: functional. In outline:
as §2

Series [8] concerns P388. Nature of the series: Antitumor activity against mouse P388 cells allografted in mouse assessed as increase in life span at 1.94 mg/kg administered qd on day 1, 5 and 9 relative to control. Type of series: functional. As to conditions: P388, 24 h. In outline: as §2
A further series concerns Mus musculus. Nature of the series: Toxicity in mouse allografted with mouse P388 cells assessed as weight loss at 1.94 to 15 mg/kg administered qd on day 1, 5 and 9. Type of series: organism-based. Further details: dose 1.94-15 mg/kg. In outline: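 Mice were dosed on a QD 1, 5, 9 schedule at doses up to 15 mg/kg. Toxicity was judged by weight loss of treated animals.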

Active and inactive are the calls of the source. No cut-off for these calls is given here. *1 amine or outer side, *2 acyl side, *3 side chain or, on linkers, in order; H or OH if unused. Where a SMILES comes first, the peptide text is derived from it. Bridges are numbered along the chain shown (N, C = ends). Roman numbers before positions name the chains, in order. [ ]: non-standard residue; d: D form. Actinocin(1to9) = Cc1c2oc3c(C)ccc(C(=O)[*:2])c3nc-2c(C(=O)[*:1])c(N)c1=O; NMeV = CN[C@H](C(=O)O)C(C)C; Sar = CNCC(=O)O

For orientation: ΔTm means the shift of the melting midpoint relative to a reference. The ILS is how much longer treated animals lived than controls.

Turning to `Cc1c2oc3c(C)ccc(C(=O)N[C@@H]4C(=O)N[C@H](C(C)C)C(=O)N5CCC[C@H]5C(=O)N(C)CC(=O)N(C)[C@@H](C(C)C)C(=O)O[C@@H]4C)c3nc-2c(C(=O)N[C@@H]2C(=O)N[C@H](C(C)C)C(=O)N3CCC[C@H]3C(=O)N(C)CC(=O)N(C)[C@@H](C(C)C)C(=O)O[C@@H]2C)c(Cl)c1=O`, the outcome in the series with Calf thymus DNA [1] and with Escherichia coli was Active. Moreover, the ΔTm in the series on Calf thymus DNA [2] stood at 1.6 °C. Further, the EC50 came out at 86 µM in the series on L1210 [3] and 13 µM with L1210 [4].
As to `Cc1c2oc3c(C)ccc(C(=O)N[C@@H]4C(=O)N[C@H](C(C)C)C(=O)N5CCC[C@H]5C(=O)N(C)CC(=O)N(C)[C@@H](C(C)C)C(=O)O[C@@H]4C)c3nc-2c(C(=O)N[C@@H]2C(=O)N[C@H](C(C)C)C(=O)N3CCC[C@H]3C(=O)N(C)CC(=O)N(C)[C@@H](C(C)C)C(=O)O[C@@H]2C)c(N)c1=O` [DACTINOMYCIN] (I: T[dV]P[Sar][NMeV] / II: T[dV]P[Sar][NMeV]; ester I:1-I:C, II:1-II:C; linker I:N-II:N via Actinocin(1to9)), in the series with Calf thymus DNA [2], the ΔTm came to 7.1 °C. For the same molecule, the EC50 came to 0.4 µM in the series with L1210 [3] and 0.009 µM in the series on L1210 [4]. For the same molecule, in the series on P388 [5], the ILS at 0.108 mg/kg amounted to 100%. The outcome in the series on Escherichia coli was Active.
With `Cc1c2oc3c(C)ccc(C(=O)N[C@@H]4C(=O)N[C@H](C(C)C)C(=O)N5CCC[C@H]5C(=O)N(C)CC(=O)N(C)[C@@H](C(C)C)C(=O)O[C@@H]4C)c3nc-2c(C(=O)N[C@@H]2C(=O)N[C@H](C(C)C)C(=O)N3CCC[C@H]3C(=O)N(C)CC(=O)N(C)[C@@H](C(C)C)C(=O)O[C@@H]2C)c(O)c1=O`, in the series on Calf thymus DNA [2], the shift in melting temperature (ΔTm) amounted to 0 °C. Moreover, the values for the EC50 with L1210 [3] and in the series with L1210 [4] were > 100 µM and 24 µM, respectively.
Take `CC[n+]1c(-c2ccccc2)c2cc(N)ccc2c2ccc(N)cc21`: the outcome in the series on Escherichia coli was Active.
`COc1cccc2c1C(=O)c1c(O)c3c(c(O)c1C2=O)C[C@@](O)(C(C)=O)C[C@@H]3O[C@H]1C[C@H](N)[C@H](O)[C@H](C)O1`: the outcome in the series on Escherichia coli was Active.
Regarding `Cc1c2oc3c(C)ccc(C(=O)N[C@@H]4C(=O)N[C@H](C(C)C)C(=O)N5CCC[C@H]5C(=O)N(C)CC(=O)N(C)[C@@H](C(C)C)C(=O)O[C@@H]4C)c3nc-2c(C(=O)N[C@@H]2C(=O)N[C@H](C(C)C)C(=O)N3CCC[C@H]3C(=O)N(C)CC(=O)N(C)[C@@H](C(C)C)C(=O)O[C@@H]2C)cc1=O`, the result with Calf thymus DNA [6], in the series on Calf thymus DNA [1] and with Escherichia coli was Active. Also, the ΔTm with Calf thymus DNA [2] is 9.9 °C. In addition, the EC50 stood at 63 µM in the series with L1210 [3] and 0.7 µM with L1210 [4]. For the same molecule, the ILS at 15 mg/kg with P388 [7] amounted to 92%. Also, in the series with P388 [8], the ILS at 1.94 mg/kg came out at 46%. Further, the Activity entry in the series on Mus musculus is reported as “Non-toxic”.

For the origin of these results see ChEMBL document CHEMBL3272214, “2-Deaminoactinomycin D, synthesis and interaction with deoxyribonucleic acid” (J Med Chem, 1977).
